Source: ChEMBL document CHEMBL4715919 (Bioorg Med Chem, 2021)

Tested on: not listed separately
Experiment: Intrinsic clearance in human liver microsomes at 30 uM up to 60 mins by LC-MS/MS analysis
Format: ADME, Microsome
Settings: read-out: CLH
In short: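 Compound at 30 μM incubated at 37 °C with human liver microsomes (1 mg/mL protein) in 100 mmol/L phosphate pH 7.4 with 10 mM MgCl₂ and 1 mg/mL NADPH. Sampled at 0, 15, 30 and 60 min, quenched with ice-cold acetonitrile, centrifuged. Parent measured by LC-MS/MS. t1/2 and CLint derived from remaining compound.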

Compound	microsomal CLint at 30 µM [µL/min/mg]
Cc1[nH]nc(O[C@@H]2O[C@H](CO)[C@@H](O)[C@H](O)[C@H]2O)c1Cc1ccc(OC(C)C)cc1	1.44
CCn1nc(O[C@@H]2O[C@H](CO)[C@@H](O)[C@H](O)[C@H]2O)c(Cc2ccc(OC(C)C)cc2)c1C	4.15

Further lines, results first:

microsomal CLint at 30 µM [µL/min/mg]	Compound
3.73	Cc1c(Cc2ccc(OC(C)C)cc2)c(O[C@@H]2O[C@H](CO)[C@@H](O)[C@H](O)[C@H]2O)nn1C
6.75	CCCn1nc(O[C@@H]2O[C@H](CO)[C@@H](O)[C@H](O)[C@H]2O)c(Cc2ccc(OC(C)C)cc2)c1C
0.85	Cc1c(Cc2ccc(OC(C)C)cc2)c(O[C@@H]2O[C@H](CO)[C@@H](O)[C@H](O)[C@H]2O)nn1C(C)C [REMOGLIFLOZIN]

Target: T1, Sodium/glucose cotransporter 2 (Homo sapiens, UniProt P31639)
T1 sequence (P31639 whole entry): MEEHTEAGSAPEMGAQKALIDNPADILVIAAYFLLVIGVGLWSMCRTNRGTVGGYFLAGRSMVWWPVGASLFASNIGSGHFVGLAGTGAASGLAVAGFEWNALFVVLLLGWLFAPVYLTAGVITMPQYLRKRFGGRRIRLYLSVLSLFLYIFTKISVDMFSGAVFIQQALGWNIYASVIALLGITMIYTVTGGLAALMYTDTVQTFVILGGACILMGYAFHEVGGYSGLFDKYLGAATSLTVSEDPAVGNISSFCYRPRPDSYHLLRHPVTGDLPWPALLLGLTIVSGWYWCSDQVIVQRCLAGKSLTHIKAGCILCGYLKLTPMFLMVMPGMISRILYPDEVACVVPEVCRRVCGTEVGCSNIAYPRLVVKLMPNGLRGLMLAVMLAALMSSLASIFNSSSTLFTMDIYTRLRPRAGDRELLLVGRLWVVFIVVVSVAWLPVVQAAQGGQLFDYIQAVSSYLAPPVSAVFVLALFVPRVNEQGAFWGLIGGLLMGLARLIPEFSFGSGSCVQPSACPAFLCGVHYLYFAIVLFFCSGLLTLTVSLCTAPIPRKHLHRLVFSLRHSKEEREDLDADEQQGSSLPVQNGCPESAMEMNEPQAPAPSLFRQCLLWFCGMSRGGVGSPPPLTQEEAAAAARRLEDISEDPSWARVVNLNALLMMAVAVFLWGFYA
Experiment: Inhibition of human SGLT2 expressed in COS7 cells assessed as reduction in [14C]-AMG uptake
Format: cell-based
Settings: not given
In short: (§1)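 Human SGLT2 expression plasmid transfected into COS-7 cells. Uptake of [¹⁴C]-α-methyl-D-glucopyranoside (AMG) measured with 0.3 mM AMG in uptake buffer. […] Mean ± SEM of at least three independent experiments.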

Compound	IC50 [nM]
Cc1ccc(Cc2c(O[C@@H]3O[C@H](CO)[C@@H](O)[C@H](O)[C@H]3O)n[nH]c2C)cc1	12.2
CCCc1ccc(Cc2c(O[C@@H]3O[C@H](CO)[C@@H](O)[C@H](O)[C@H]3O)n[nH]c2C)cc1	8.8
CCCOc1ccc(Cc2c(O[C@@H]3O[C@H](CO)[C@@H](O)[C@H](O)[C@H]3O)n[nH]c2C)cc1	15.4
CCOc1ccc(Cc2c(O[C@@H]3O[C@H](CO)[C@@H](O)[C@H](O)[C@H]3O)n[nH]c2C)cc1	10.8
Cc1[nH]nc(O[C@@H]2O[C@H](CO)[C@@H](O)[C@H](O)[C@H]2O)c1Cc1ccc(OC(C)C)cc1	10
Cc1[nH]nc(O[C@@H]2O[C@H](CO)[C@@H](O)[C@H](O)[C@H]2O)c1Cc1ccc(C(C)C)cc1	16.2
CCc1[nH]nc(O[C@@H]2O[C@H](CO)[C@@H](O)[C@H](O)[C@H]2O)c1Cc1ccc(SC)cc1	51.2
CSc1ccc(Cc2c(O[C@@H]3O[C@H](CO)[C@@H](O)[C@H](O)[C@H]3O)n[nH]c2C(F)(F)F)cc1	16.3
Cc1cccc(Cc2c(O[C@@H]3O[C@H](CO)[C@@H](O)[C@H](O)[C@H]3O)n[nH]c2C)c1	757
CCn1nc(O[C@@H]2O[C@H](CO)[C@@H](O)[C@H](O)[C@H]2O)c(Cc2ccc(OC(C)C)cc2)c1C	43.4
Cc1[nH]nc(O[C@@H]2O[C@H](CO)[C@@H](O)[C@H](O)[C@H]2O)c1CCCc1ccccc1	3950
CSc1ccc(Cc2c(O[C@@H]3O[C@H](CO)[C@@H](O)[C@H](O)[C@H]3O)n[nH]c2C(C)C)cc1	154
CCOC(=O)OC[C@H]1O[C@@H](Oc2nn(C(C)C)c(C)c2Cc2ccc(OC(C)C)cc2)[C@H](O)[C@@H](O)[C@@H]1O [REMOGLIFLOZIN ETABONATE]	2530

Second part, the molecule after the results:

IC50 [nM]	Compound
4.9	CSc1ccc(Cc2c(O[C@@H]3O[C@H](CO)[C@@H](O)[C@H](O)[C@H]3O)n[nH]c2C)cc1
12.3	COc1ccc(Cc2c(O[C@@H]3O[C@H](CO)[C@@H](O)[C@H](O)[C@H]3O)n[nH]c2C)cc1
3.9	CCc1ccc(Cc2c(O[C@@H]3O[C@H](CO)[C@@H](O)[C@H](O)[C@H]3O)n[nH]c2C)cc1
914	Cc1ccccc1Cc1c(O[C@@H]2O[C@H](CO)[C@@H](O)[C@H](O)[C@H]2O)n[nH]c1C
> 1000	Cc1nn(C)c(O[C@@H]2O[C@H](CO)[C@@H](O)[C@H](O)[C@H]2O)c1Cc1ccc(OC(C)C)cc1
86	OC[C@H]1O[C@@H](Oc2n[nH]c3cccc(CCc4ccccc4)c23)[C@H](O)[C@@H](O)[C@@H]1O
110	Cc1c(Cc2ccc(OC(C)C)cc2)c(O[C@@H]2O[C@H](CO)[C@@H](O)[C@H](O)[C@H]2O)nn1C
66.1	CCCn1nc(O[C@@H]2O[C@H](CO)[C@@H](O)[C@H](O)[C@H]2O)c(Cc2ccc(OC(C)C)cc2)c1C
5290	Cc1[nH]nc(O[C@@H]2O[C@H](CO)[C@@H](O)[C@H](O)[C@H]2O)c1CCc1ccccc1
181	Cc1[nH]nc(O[C@@H]2O[C@H](CO)[C@@H](O)[C@H](O)[C@H]2O)c1Cc1ccccc1
18.4	Cc1c(Cc2ccc(OC(C)C)cc2)c(O[C@@H]2O[C@H](CO)[C@@H](O)[C@H](O)[C@H]2O)nn1C(C)C [REMOGLIFLOZIN]

Target: T1, Sodium/glucose cotransporter 2
Experiment: Inhibition of human SGLT2 expressed in COS7 cells
Format: cell-based
Settings: not given
In short: as §1

IC50 [mM]	Compound
> 1	CSc1ccc(Cc2c(C(F)(F)F)n[nH]c2O)cc1

Tested on: not listed separately
Experiment: AUC(0 to t) in rat at 3 mg/kg, po up to 360 mins by LC-MS/MS analysis
Format: ADME, organism-based
Design: route oral, dose 3 mg/kg, time <=360
Settings: in vivo
In short: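 Rats dosed once orally at 3 mg/kg (5 mL/kg) as a suspension in 0.5 w/v% methyl cellulose 400. Jugular vein blood drawn at 5, 10, 15, 30, 60, 120, 240 and 360 min. Plasma levels measured by LC-MS/MS. AUC taken to the last observation point. Mean ± SD.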

AUC(0-t) at 6 h [ng·h/mL]	Compound
6.42	Cc1[nH]nc(O[C@@H]2O[C@H](CO)[C@@H](O)[C@H](O)[C@H]2O)c1Cc1ccc(OC(C)C)cc1
27.9	Cc1c(Cc2ccc(OC(C)C)cc2)c(O[C@@H]2O[C@H](CO)[C@@H](O)[C@H](O)[C@H]2O)nn1C(C)C [REMOGLIFLOZIN]

Tested on: not listed separately
Experiment: Oral bioavailability in rat assessed as ratio of AUC at 3 mg/kg up to 360 mins by LC-MS/MS analysis
Format: ADME, organism-based
Settings: in vivo
In short: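 Rat oral dosing at 3 mg/kg in 0.5% methyl cellulose, with iv dosing at 1 mg/kg in 20% DMA/80% saline. Jugular blood sampled from 5 to 360 min, plasma quantified by LC-MS/MS. F is the ratio of oral AUC to iv AUC. For the ester prodrug, AUC of the parent glucoside after prodrug dosing is compared with iv parent.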

bioavailability [%]	Compound
0.43	Cc1[nH]nc(O[C@@H]2O[C@H](CO)[C@@H](O)[C@H](O)[C@H]2O)c1Cc1ccc(OC(C)C)cc1
5.79	CCOC(=O)OC[C@H]1O[C@@H](Oc2nn(C(C)C)c(C)c2Cc2ccc(OC(C)C)cc2)[C@H](O)[C@@H](O)[C@@H]1O [REMOGLIFLOZIN ETABONATE]
3.23	Cc1c(Cc2ccc(OC(C)C)cc2)c(O[C@@H]2O[C@H](CO)[C@@H](O)[C@H](O)[C@H]2O)nn1C(C)C [REMOGLIFLOZIN]

Tested on: not listed separately
Experiment: Intrinsic clearance in rat intestinal S9 fraction at 10 uM up to 60 min in presence of NADPH by LC-MS/MS analysis
Settings: not given

Compound	microsomal CLint at 10 µM [µL/min/mg]
Cc1[nH]nc(O[C@@H]2O[C@H](CO)[C@@H](O)[C@H](O)[C@H]2O)c1Cc1ccc(OC(C)C)cc1	4.1
CCc1[nH]nc(O[C@@H]2O[C@H](CO)[C@@H](O)[C@H](O)[C@H]2O)c1Cc1ccc(SC)cc1	4.8
CSc1ccc(Cc2c(O[C@@H]3O[C@H](CO)[C@@H](O)[C@H](O)[C@H]3O)n[nH]c2C(F)(F)F)cc1	73.2
CSc1ccc(Cc2c(O[C@@H]3O[C@H](CO)[C@@H](O)[C@H](O)[C@H]3O)n[nH]c2C(C)C)cc1	4.6
CCOC(=O)OC[C@H]1O[C@@H](Oc2nn(C(C)C)c(C)c2Cc2ccc(OC(C)C)cc2)[C@H](O)[C@@H](O)[C@@H]1O [REMOGLIFLOZIN ETABONATE]	3.4

The next lines start with the values.

microsomal CLint at 10 µM [µL/min/mg]	Compound
3.2	CSc1ccc(Cc2c(O[C@@H]3O[C@H](CO)[C@@H](O)[C@H](O)[C@H]3O)n[nH]c2C)cc1
3.9	Cc1c(Cc2ccc(OC(C)C)cc2)c(O[C@@H]2O[C@H](CO)[C@@H](O)[C@H](O)[C@H]2O)nn1C(C)C [REMOGLIFLOZIN]

Tested on: not listed separately
Experiment: Apparent permeability of compound in human Caco-2 cells by LC-MS/MS analysis
Format: ADME, cell-based
Settings: not given
In short: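 Caco-2 cells seeded at 1.0 × 10⁵ cells/well on polycarbonate inserts (0.3 cm², 1 μm pores). After 60 min at 37 °C in 5% CO₂, buffer sampled from the opposite side. Compound measured by LC-MS/MS. Papp in 10^-6 cm/s.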

Papp [×10⁻⁶ cm/s]	Compound
1.02	Cc1[nH]nc(O[C@@H]2O[C@H](CO)[C@@H](O)[C@H](O)[C@H]2O)c1Cc1ccc(OC(C)C)cc1
4.29	CCOC(=O)OC[C@H]1O[C@@H](Oc2nn(C(C)C)c(C)c2Cc2ccc(OC(C)C)cc2)[C@H](O)[C@@H](O)[C@@H]1O [REMOGLIFLOZIN ETABONATE]
3.16	Cc1c(Cc2ccc(OC(C)C)cc2)c(O[C@@H]2O[C@H](CO)[C@@H](O)[C@H](O)[C@H]2O)nn1C(C)C [REMOGLIFLOZIN]
